Assay results published in ChEMBL document CHEMBL4392823, “Potassium channel blocking 1,2-bis(aryl)ethane-1,2-diamines active as antiarrhythmic agents” (Bioorg Med Chem Lett, 2019).

Experiments:
Cytochrome P450 3A4 = Cytochrome P450 3A4 (Homo sapiens, UniProt P08684); assay: Drug metabolism in human hepatocytes assessed as CYP3A4-mediated drug metabolism; assay type: ADME, cell-based
[1] = Dissociation constant, pKa of the compound; assay type: physicochemical
[2] = target: T1, Potassium voltage-gated channel subfamily A member 5 (Homo sapiens, UniProt P22460); assay: Inhibition of recombinant human Kv1.5 expressed in CHO cells by IonWork high-throughput electrophysiology assay; assay type: cell-based
How it was run: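 Kv1.5 current recorded in CHO cells by IonWorks HT automated electrophysiology. IC50 is the average of 2 measurements unless n=1 is noted.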

[3] = Lipophilicity, log D of the compound by chromatographic method; assay type: physicochemical
How it was run: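 Lipophilicity (log D) measured by a chromatographic method.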

[4] = Intrinsic clearance in human liver microsomes; assay type: ADME, Microsome; conditions: read-out: CLH
[5] = Stability in human liver microsomes assessed as formation of iminium ions; assay type: ADME, Microsome
[6] = target: Voltage-gated inwardly rectifying potassium channel KCNH2 (Homo sapiens, UniProt Q12809); assay: Inhibition of human ERG
Cytochrome P450 2D6 = Cytochrome P450 2D6 (Homo sapiens, UniProt P10635); assay: Inhibition of CYP2D6 (unknown origin); assay type: ADME
[7] = target: Potassium voltage-gated channel subfamily E member 1 (Homo sapiens, UniProt P15382); assay: Inhibition of IKs (unknown origin)
[8] = target: T1, Potassium voltage-gated channel subfamily A member 5; assay: Inhibition of Kv1.5 in human atrial myocytes assessed as blockade of Ikur current; assay type: cell-based
[9] = Renal clearance in dog; assay type: ADME, Canis lupus familiaris; conditions: in vivo
[10] = Plasma clearance in dog; assay type: ADME, Canis lupus familiaris
[11] = Drug excretion in dog urine; assay type: ADME, Canis lupus familiaris; conditions: read-out: Drug excretion
Oryctolagus cuniculus = assay: Antiarrhythmic activity in iv dosed anesthetized rabbit assessed as free compound plasma exposure which prolongs the right atrial effective refractory period by 20 milliseconds measured after 20 mins by electrophysiological analysis; assay type: functional
How it was run: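 Anesthetized rabbits received increasing intravenous infusions of test compound. Right atrial effective refractory period was measured 20 min after each dose. Value is the free plasma exposure giving a 20 ms RAERP prolongation.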

[12] = Cardiotoxicity in dog assessed as blockade of sodium channel by measuring changes in ECG at higher dose; assay type: toxicity, Canis lupus familiaris; conditions: in vivo
[13] = target: T2, G protein-activated inward rectifier potassium channel 4 (Homo sapiens, UniProt P48544); assay: Inhibition of Kir3.4 (unknown origin)
T2 sequence (P48544 whole entry): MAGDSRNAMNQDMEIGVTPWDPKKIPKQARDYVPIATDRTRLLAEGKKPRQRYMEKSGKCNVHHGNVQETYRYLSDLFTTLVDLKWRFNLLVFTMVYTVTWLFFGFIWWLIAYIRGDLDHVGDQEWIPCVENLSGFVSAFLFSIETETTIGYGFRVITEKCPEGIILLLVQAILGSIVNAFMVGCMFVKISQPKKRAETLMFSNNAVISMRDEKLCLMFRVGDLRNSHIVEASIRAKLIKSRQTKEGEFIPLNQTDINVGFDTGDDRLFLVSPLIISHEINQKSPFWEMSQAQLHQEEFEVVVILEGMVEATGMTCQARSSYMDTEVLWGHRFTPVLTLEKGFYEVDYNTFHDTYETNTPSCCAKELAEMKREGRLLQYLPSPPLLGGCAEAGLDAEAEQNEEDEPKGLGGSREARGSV

[14] = target: Voltage-dependent L-type calcium channel subunit alpha-1C (Homo sapiens, UniProt Q13936); assay: Inhibition of CaV1.2 (unknown origin)
[15] = target: T3, G protein-activated inward rectifier potassium channel 1 (Homo sapiens, UniProt P48549); assay: Inhibition of Kir3.1 (unknown origin)
T3 sequence (P48549 whole entry): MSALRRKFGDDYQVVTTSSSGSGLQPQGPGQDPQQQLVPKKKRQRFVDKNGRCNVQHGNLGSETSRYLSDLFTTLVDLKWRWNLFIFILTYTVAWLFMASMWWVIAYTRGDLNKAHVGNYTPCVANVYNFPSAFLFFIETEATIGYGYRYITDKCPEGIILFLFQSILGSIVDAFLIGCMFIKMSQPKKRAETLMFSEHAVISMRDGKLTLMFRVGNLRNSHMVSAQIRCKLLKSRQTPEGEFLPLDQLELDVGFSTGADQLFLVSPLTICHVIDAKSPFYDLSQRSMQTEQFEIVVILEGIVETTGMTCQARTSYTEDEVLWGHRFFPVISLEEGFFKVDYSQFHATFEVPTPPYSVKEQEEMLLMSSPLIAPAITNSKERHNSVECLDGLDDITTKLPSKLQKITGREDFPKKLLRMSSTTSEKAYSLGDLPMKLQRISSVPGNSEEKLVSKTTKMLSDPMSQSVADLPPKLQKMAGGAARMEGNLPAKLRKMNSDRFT

[16] = target: T4, A-type voltage-gated potassium channel KCND3 (Homo sapiens, UniProt Q9UK17); assay: Inhibition of Kv4.3 (unknown origin)
T4 sequence (Q9UK17 whole entry): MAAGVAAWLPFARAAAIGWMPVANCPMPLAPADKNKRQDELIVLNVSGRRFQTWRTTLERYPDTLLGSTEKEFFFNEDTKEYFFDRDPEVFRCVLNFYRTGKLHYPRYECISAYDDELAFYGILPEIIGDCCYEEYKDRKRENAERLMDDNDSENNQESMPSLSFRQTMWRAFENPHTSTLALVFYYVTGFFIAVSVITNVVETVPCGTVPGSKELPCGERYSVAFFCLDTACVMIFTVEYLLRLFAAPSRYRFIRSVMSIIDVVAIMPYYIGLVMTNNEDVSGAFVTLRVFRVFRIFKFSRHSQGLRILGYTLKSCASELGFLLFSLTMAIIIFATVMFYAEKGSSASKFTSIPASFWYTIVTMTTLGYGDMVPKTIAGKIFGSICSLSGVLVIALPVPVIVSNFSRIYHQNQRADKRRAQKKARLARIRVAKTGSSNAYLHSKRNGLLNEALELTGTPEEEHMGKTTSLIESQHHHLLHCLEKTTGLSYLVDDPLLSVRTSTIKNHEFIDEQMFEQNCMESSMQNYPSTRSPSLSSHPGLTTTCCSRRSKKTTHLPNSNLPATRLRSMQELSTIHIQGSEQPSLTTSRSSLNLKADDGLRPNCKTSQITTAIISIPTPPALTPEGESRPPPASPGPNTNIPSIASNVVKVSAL

Canis familiaris = species: Canis familiaris; assay: Antiarrhythmic activity in rapid atrial pacing dog model of atrial fibrillation assessed as unbound plasma concentration required to convert atrial fibrillation to sinus rhythm; assay type: functional, Canis lupus familiaris
How it was run: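 Rapid atrial pacing dog model of AF (n=12). Read-out was conversion of AF to sinus rhythm, with the unbound plasma concentration at conversion reported as mean ± spread.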

[17] = target: T5, Glutamate [NMDA] receptor (Homo sapiens) (UniProt Q05586+Q12879+Q13224+O15399+O60391+Q14957+Q8TCU5); assay: Inhibition of NMDA receptor phencyclidine binding site (unknown origin) at 10 uM relative to control; assay type: protein-complex assay
[18] = target: T5, Glutamate [NMDA] receptor (Homo sapiens); assay: Inhibition of NMDA receptor glycine binding site (unknown origin) at 10 uM relative to control; assay type: protein-complex assay
[19] = Free drug level in rat brain at 2 umol/kg/hr administered for 4 hrs; assay type: ADME, tissue-based; conditions: in vivo
How it was run: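 Rats received a continuous intravenous infusion at 2 μmol/kg/h for 4 h. Total brain and plasma concentrations were measured at steady state. Free levels were calculated from measured unbound fractions in brain and plasma, and free brain exposure was expressed relative to free plasma exposure.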

hERG (KCNH2) = hERG (KCNH2) (Homo sapiens, UniProt Q12809); assay: Inhibition of human ERG at 33 uM relative to control
[20] = target: Sodium channel protein type 5 subunit alpha (Homo sapiens, UniProt Q14524); assay: Inhibition of Nav1.5 (unknown origin)
Sequence of Sodium channel protein type 5 subunit alpha (Q14524 whole entry): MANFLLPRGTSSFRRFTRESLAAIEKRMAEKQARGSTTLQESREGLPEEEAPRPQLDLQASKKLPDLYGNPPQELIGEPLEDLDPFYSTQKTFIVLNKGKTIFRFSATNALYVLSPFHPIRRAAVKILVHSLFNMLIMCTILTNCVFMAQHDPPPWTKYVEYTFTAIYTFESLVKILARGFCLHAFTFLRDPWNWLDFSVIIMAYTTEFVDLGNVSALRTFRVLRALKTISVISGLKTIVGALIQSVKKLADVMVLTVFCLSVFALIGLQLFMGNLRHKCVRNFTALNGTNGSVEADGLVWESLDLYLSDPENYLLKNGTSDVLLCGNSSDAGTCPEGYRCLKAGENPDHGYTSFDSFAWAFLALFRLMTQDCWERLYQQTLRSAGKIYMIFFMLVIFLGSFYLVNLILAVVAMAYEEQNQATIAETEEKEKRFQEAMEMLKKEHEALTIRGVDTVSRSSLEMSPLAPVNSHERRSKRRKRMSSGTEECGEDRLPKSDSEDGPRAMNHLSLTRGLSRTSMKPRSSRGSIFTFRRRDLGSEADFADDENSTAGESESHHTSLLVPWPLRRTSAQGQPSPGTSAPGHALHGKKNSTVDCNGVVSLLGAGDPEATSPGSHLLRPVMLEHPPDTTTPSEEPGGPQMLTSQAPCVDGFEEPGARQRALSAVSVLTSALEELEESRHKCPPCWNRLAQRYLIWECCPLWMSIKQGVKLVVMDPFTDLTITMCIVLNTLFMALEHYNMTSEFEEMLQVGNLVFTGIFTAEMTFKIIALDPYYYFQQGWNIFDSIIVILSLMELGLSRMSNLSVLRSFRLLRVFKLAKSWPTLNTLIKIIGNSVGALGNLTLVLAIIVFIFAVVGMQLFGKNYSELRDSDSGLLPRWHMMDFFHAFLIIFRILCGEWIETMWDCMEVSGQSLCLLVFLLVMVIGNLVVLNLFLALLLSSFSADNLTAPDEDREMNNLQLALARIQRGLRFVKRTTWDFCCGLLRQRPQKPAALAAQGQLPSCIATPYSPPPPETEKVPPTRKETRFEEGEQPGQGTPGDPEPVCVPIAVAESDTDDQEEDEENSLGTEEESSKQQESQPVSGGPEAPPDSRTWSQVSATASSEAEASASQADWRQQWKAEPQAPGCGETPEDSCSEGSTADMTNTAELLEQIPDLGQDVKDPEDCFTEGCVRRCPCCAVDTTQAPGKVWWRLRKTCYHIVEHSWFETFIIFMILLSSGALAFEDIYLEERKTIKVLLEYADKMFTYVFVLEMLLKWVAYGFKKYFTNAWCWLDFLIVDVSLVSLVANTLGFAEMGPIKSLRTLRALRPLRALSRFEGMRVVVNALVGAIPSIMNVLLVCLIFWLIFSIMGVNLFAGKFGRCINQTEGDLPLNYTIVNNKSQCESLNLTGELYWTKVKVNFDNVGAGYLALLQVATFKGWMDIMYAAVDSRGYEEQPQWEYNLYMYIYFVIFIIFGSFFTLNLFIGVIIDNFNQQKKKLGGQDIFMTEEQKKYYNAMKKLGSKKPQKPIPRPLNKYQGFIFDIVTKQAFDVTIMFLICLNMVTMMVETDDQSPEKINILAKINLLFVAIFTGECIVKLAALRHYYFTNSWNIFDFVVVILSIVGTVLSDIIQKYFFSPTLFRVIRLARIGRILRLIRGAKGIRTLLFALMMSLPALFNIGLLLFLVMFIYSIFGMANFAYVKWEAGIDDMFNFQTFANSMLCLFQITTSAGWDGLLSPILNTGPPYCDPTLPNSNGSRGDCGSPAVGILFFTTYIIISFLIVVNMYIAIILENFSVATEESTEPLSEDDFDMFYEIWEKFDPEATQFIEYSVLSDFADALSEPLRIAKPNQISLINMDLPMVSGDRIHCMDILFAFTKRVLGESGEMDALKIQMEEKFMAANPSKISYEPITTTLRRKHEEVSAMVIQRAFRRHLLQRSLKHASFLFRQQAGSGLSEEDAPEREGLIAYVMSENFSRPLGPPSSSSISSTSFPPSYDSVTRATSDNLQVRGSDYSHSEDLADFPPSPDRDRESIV

Sequence of Cytochrome P450 3A4 (P08684 whole entry): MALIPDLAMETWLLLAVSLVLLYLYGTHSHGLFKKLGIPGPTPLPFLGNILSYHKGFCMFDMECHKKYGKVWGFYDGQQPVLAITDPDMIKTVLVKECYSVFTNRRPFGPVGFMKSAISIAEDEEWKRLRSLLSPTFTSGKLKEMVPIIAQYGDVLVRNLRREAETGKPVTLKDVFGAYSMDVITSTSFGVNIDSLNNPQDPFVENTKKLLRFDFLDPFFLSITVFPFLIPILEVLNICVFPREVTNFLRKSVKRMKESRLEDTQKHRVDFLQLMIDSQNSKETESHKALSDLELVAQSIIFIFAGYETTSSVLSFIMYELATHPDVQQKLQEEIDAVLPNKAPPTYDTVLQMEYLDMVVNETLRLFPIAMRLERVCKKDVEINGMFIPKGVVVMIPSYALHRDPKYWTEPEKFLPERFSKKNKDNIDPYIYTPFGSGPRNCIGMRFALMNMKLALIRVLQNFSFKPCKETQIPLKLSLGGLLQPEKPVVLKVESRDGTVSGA
Sequence of Voltage-gated inwardly rectifying potassium channel KCNH2 (Q12809 whole entry): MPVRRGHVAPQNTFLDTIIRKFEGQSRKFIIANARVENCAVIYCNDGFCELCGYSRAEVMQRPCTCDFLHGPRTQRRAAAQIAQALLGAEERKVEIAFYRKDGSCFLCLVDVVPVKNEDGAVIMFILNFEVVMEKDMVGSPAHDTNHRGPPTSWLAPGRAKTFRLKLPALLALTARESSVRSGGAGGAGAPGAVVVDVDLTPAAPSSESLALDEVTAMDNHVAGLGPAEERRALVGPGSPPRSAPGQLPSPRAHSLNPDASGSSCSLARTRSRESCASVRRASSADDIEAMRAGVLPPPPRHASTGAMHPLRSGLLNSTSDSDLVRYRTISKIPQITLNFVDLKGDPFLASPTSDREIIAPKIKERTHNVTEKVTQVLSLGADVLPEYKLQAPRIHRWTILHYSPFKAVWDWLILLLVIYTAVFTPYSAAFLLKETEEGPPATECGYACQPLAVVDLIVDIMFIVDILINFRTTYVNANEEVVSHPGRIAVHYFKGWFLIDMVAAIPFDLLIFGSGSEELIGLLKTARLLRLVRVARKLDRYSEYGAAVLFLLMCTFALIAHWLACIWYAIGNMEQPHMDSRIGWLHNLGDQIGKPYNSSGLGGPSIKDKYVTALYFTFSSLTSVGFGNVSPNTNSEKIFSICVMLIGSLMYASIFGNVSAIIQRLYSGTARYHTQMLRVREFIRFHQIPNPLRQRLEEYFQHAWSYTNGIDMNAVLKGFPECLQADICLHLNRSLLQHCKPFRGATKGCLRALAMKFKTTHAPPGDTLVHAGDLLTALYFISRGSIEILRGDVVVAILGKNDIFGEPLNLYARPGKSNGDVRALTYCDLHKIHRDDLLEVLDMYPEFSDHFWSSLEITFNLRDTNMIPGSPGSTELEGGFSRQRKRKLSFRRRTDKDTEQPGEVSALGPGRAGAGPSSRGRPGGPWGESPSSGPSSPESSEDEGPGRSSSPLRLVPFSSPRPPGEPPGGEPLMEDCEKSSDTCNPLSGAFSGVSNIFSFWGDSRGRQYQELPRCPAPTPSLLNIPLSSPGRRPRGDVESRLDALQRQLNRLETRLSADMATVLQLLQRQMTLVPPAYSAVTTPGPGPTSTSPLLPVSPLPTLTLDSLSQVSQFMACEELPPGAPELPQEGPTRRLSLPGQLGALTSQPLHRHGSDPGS
T1 sequence (P22460 whole entry): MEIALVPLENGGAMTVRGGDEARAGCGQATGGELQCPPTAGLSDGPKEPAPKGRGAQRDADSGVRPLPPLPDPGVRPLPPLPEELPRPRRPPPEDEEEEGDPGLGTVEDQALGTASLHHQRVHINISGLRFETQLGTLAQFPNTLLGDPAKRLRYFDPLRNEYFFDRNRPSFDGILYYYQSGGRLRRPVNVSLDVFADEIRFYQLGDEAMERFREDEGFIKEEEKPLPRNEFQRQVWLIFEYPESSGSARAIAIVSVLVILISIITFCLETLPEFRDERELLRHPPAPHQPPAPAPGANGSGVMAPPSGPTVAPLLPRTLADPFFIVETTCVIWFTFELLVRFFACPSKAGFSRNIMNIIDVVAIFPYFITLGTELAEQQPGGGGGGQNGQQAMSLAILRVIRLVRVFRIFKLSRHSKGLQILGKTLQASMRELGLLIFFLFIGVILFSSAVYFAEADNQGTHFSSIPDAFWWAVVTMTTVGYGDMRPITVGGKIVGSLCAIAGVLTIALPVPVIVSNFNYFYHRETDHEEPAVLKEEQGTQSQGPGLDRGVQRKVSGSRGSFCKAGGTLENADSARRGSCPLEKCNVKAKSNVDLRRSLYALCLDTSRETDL
Sequence of Cytochrome P450 2D6 (P10635 whole entry): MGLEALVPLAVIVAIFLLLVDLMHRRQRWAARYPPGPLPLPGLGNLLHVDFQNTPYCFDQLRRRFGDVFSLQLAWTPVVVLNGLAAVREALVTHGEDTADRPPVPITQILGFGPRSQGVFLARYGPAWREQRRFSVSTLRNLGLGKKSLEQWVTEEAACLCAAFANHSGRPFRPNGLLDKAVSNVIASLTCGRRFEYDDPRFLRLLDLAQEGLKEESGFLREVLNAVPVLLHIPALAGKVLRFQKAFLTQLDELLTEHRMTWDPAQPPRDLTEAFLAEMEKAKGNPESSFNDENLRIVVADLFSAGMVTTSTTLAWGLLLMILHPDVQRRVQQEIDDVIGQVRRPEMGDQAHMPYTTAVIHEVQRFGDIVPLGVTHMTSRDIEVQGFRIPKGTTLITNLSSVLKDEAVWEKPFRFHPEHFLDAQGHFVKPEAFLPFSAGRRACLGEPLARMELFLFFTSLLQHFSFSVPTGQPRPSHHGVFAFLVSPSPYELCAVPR

c1ccc([C@H]([C@H](c2ccccn2)N2CCCCC2)N2CCCCC2)nc1
Drug metabolism (Cytochrome P450 3A4): Metabolite_Detected
pKa [1]: 8.7
IC50 [2]: 1.4 µM
chromatographic logD [3]: 4.6
microsomal CLint [4]: 412 µL/min/mg

c1ccc([C@H]([C@@H](c2ccccc2)N2CCCCC2)N2CCCCC2)cc1
Drug metabolism (Cytochrome P450 3A4): Metabolite_Detected
Stability [5]: Unstable
IC50 [2]: 0.41 µM
chromatographic logD [3]: 4
IC50 [6]: > 33 µM
IC50 (Cytochrome P450 2D6): 0.13 µM
microsomal CLint [4]: 14 µL/min/mg
IC50 [7]: 1.4 µM

CCCN(CC)[C@H](c1ccccn1)[C@@H](c1cccc(C#N)c1)N(CCOC)C[C@H](C)CO
IC50 [2]: 4.8 µM
IC50 [8]: 0.39 µM
CL renal [9]: 2.1 mL/min/kg
clearance [10]: 44 mL/min/kg
dose excreted [11]: 4.4%

CCCN(CC)[C@H](c1ccccn1)[C@@H](c1ccccn1)N(CCOC)C[C@H](C)CO
IC50 [2]: 10 µM
CL renal [9]: 2.7 mL/min/kg
clearance [10]: 25 mL/min/kg
dose excreted [11]: 11%

COCCN(C[C@H](C)O)[C@H](c1ccccn1)[C@@H](c1ccccn1)N1C2CCC1CC(OC)C2 (stereo not given in full)
IC50 [2]: 5.6 µM
CL renal [9]: 7.1 mL/min/kg
clearance [10]: 25 mL/min/kg
dose excreted [11]: 28%

CCCN(CCC)[C@H](c1ccccn1)[C@@H](c1ccccn1)N(CCOC)C[C@H](C)O
IC50 [2]: 2.7 µM
CL renal [9]: 2.5 mL/min/kg
clearance [10]: 21 mL/min/kg
dose excreted [11]: 11%
Cp(f) (Oryctolagus cuniculus): 0.22 µM

c1ccc([C@@H]([C@H](c2ccccn2)N2CCCCC2)N2CCCCC2)nc1
Drug metabolism (Cytochrome P450 3A4): Metabolite_Detected
pKa [1]: 10.4
IC50 [2]: 4.8 µM
chromatographic logD [3]: 2.2
microsomal CLint [4]: < 5 µL/min/mg

c1ccc([C@H]([C@@H](c2ccccn2)N2CCCCC2)N2CCCCC2)nc1
Drug metabolism (Cytochrome P450 3A4): Metabolite_Detected
pKa [1]: 10.4
IC50 [2]: 2.2 µM
chromatographic logD [3]: 2.2
IC50 [6]: > 33 µM
IC50 (Cytochrome P450 2D6): > 20 µM
microsomal CLint [4]: < 5 µL/min/mg
IC50 [7]: 17 µM

CCCN(C[C@H](C)O)[C@H](c1ccccn1)[C@@H](c1ccccn1)N1C2CCCC1CC2
Activity [12]: Toxic
IC50 [2]: 3.4 µM
CL renal [9]: 0.3 mL/min/kg
clearance [10]: 3 mL/min/kg
dose excreted [11]: 12%
Cp(f) (Oryctolagus cuniculus): 0.057 µM

CCCN(CCC)[C@H](c1ccccn1)[C@@H](c1ccccn1)N(CCC)CCC
Drug metabolism (Cytochrome P450 3A4): Metabolite_Detected
IC50 [2]: 0.22 µM
chromatographic logD [3]: 4.6
IC50 (Cytochrome P450 2D6): > 20 µM
microsomal CLint [4]: 58 µL/min/mg
IC50 [7]: > 33 µM

CCCN(CCC)[C@H](c1ccccn1)[C@@H](c1ccccn1)N(C[C@@H](C)O)C[C@@H](C)O
IC50 [2]: 2.1 µM
CL renal [9]: 5.5 mL/min/kg
clearance [10]: 16 mL/min/kg
dose excreted [11]: 19%
Cp(f) (Oryctolagus cuniculus): 0.29 µM

CCCN(CCC)[C@H](c1ccccn1)[C@@H](c1ccccn1)N(CCC)C[C@H](O)CO
IC50 [13]: 4.1 µM
IC50 [14]: > 33 µM
IC50 [15]: 4.1 µM
IC50 [16]: 11 µM
IC50 [2]: 1.7 µM
Cp(f) (Canis familiaris): 0.48 µM
inhibition [17]: 14%
IC50 [8]: 0.06 µM
IC50 [6]: > 33 µM
inhibition [18]: 13%
CL renal [9]: 0.19 mL/min/kg
Drug uptake(free) [19]: 4%
clearance [10]: 6.1 mL/min/kg
IC50 [7]: > 33 µM
inhibition at 33 µM (hERG (KCNH2)): 37%
dose excreted [11]: 5.1%
Cp(f) (Oryctolagus cuniculus): 0.15 µM
IC50 [20]: 19 µM

CCCN(CC)[C@H](c1ccccn1)[C@@H](c1ccccn1)N(CC)CCC
Drug metabolism (Cytochrome P450 3A4): Metabolite_Detected
Stability [5]: Stable
IC50 [2]: 3.2 µM
chromatographic logD [3]: 3.3
IC50 [6]: > 33 µM
CL renal [9]: 0.7 mL/min/kg
IC50 (Cytochrome P450 2D6): 5.4 µM
clearance [10]: 16 mL/min/kg
microsomal CLint [4]: 23 µL/min/mg
IC50 [7]: 60 µM
dose excreted [11]: 6.9%

CCCN(CC)[C@@H](c1ccccn1)[C@H](c1cccc(C#N)c1)N(CCOC)C[C@@H](C)CO
IC50 [2]: 7.3 µM
IC50 [8]: 0.26 µM
CL renal [9]: 1.8 mL/min/kg
clearance [10]: 37 mL/min/kg
dose excreted [11]: 4.7%
